Hits are enriched below; roughly 3.7% of the tested compounds scored in any of these assays.
KCNQ1 pot – potentiates or activates the human KCNQ1 potassium channel | P51787 | CHO-K1 KCNQ1, thallium flux FluxOR fluorescence; stronger effect = higher value | B-score at 10 µM | 310,000 compounds, 0.35% hits | AID 2648;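 active means fluorescence ratio B-score, a plate-corrected score, at least three library SD, with initial intensity B-score within 5 SD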
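Assay system: CHO-K1 cells stably expressing KCNQ1; Medium: assay buffer with matched DMSO; Also added: K+/Tl+ depolarizing stimulus; Dosing: single dose; Timing: dye 90 min, compound 20 min, room temperature; Measured by: kinetic FluxOR thallium fluorescence, 10-s 1-Hz baseline, 110-s post-stimulus read; Read-out: peak-minus-minimum fluorescence over initial fluorescence, negative-control normalized, B-scored.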
KCNK9 block – human KCNK9 channel inhibition; B-score at 10 µM; Q9NPC2; HEK293 KCNK9, FluxOR thallium flux fluorescence; stronger effect = lower value; 310,000 compounds, 1.2% hits; AID 488922;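 active means ratio B-score over 3 SD below the library mean, with starting fluorescence within 5 SD of its mean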;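 further: negative B-score means less thallium flux so channel inhibition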
KCNQ1 block – human KCNQ1 channel inhibition; B-score at 10 µM; AID 2642; 310,000 compounds, 1.3% hits; CHO-K1 KCNQ1, FluxOR thallium flux fluorescence; stronger effect = higher value; P51787;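 active means compounds whose thallium flux B-score, printed positive for inhibition, exceeds three library SD while starting fluorescence stays within three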;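 further: channel opened by potassium depolarization with thallium stimulus after 20 min compound exposure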
Kir21 block – blocks the mouse Kir2.1 inward-rectifier potassium channel. HEK293-Kir2.1, FluxOR thallium flux fluorescence; stronger effect = lower value. B-score at 10 µM. 310,000 compounds, 0.85% hits. AID 1672;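 active means fluorescence ratio B-score at or below minus 3 SD of library scores, with starting-brightness B-score within 2 SD, cut at about -4.2 in these data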;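 further: channel flux triggered by added potassium and thallium sulfate stimulus; B-score of peak minus minimum fluorescence over baseline after thallium stimulus; more negative B-score means stronger Kir2.1 block with less thallium influx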
hERG rescue – shields human hERG channel from block by proarrhythmic agents | Q12809 | CHO-hERG, FluxOR thallium flux, dofetilide IC70 present | activation (rescue from dofetilide block), less the hit threshold, % at 10 µM | 310,000 compounds, 0.51% hits | AID 1511;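 active means activation above the mean of controls blocked by dofetilide plus 5 SD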;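 further: thallium influx through hERG after potassium depolarization seen as dye fluorescence rise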
KCNK3 block – human KCNK3 channel inhibition, primary screen. O14649. CHO-KCNK3 thallium flux, FluxOR fluorescence; stronger effect = lower value. B-score at 10 µM. 340,000 compounds, 0.84% hits. AID 602410;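 active means B-score under library mean minus 4 SD, starting fluorescence ratio at most library mean plus 5 SD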;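 further: more negative B-score means stronger inhibition of thallium flux through KCNK3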
Target sequence (O14649 whole entry, looked up): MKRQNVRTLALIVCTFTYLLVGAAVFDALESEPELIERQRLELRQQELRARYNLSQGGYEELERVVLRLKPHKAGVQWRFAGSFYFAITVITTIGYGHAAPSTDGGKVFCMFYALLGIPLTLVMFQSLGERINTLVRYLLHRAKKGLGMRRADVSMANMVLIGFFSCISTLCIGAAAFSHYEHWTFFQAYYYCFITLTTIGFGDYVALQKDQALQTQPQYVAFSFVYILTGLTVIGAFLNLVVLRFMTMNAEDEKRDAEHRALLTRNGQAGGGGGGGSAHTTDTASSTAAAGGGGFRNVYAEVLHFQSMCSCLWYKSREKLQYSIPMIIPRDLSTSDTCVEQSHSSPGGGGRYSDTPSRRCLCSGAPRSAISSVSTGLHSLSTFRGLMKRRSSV
KCNK9 inh conf – human KCNK9 inhibitor confirmation; 4,900 compounds, 43% hits; inhibition, % at 10 µM; HEK293 KCNK9 cells, FluxOR thallium flux fluorescence; shares compounds with KCNK9 block;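 active means thallium signal inhibited by more than 5 SD of the compound-free buffer control wells, on both duplicate plates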
Kir21 sel – mouse Kir2.1 off-target activity of KCNK9 modulators | AID 492993 | inhibition, % at 10 µM | Kir2.1 cells, FluxOR thallium flux fluorescence | 4,900 compounds, 4% hits | shares compounds with KCNK9 block;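 active means thallium signal drop more than 5 SD beyond the mean of the no-compound control wells, seen in both duplicate plates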;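 further: signal is fluorescence rise after thallium addition divided by baseline fluorescence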
HEK293 Tl ctr – non-induced cell nonspecific activity of KCNK9 modulators; shares compounds with KCNK9 block; 4,900 compounds, 40% hits; non-induced KCNK9-HEK293, FluxOR thallium flux; inhibition, % at 10 µM; AID 492997;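 active means thallium signal drop beyond 5 SD of the untreated control mean, on both duplicate plates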
Large screens that a line does not name were inactive (follow-up assays come after a bar, where shown).

O=C(NC1CCCCC1)[C@H](CSCc1ccccc1)N1Cc2ccccc2C1=O	none | KCNK9 inh conf inactive | Kir21 sel inactive | HEK293 Tl ctr inactive
O=C(Cc1ccc(Br)cc1)OCC(=O)N1CCc2ccccc2C1	none | KCNK9 inh conf inactive | Kir21 sel inactive | HEK293 Tl ctr inactive
Cc1c(NC(=O)C(Sc2ccccc2)c2ccccc2)cccc1[N+](=O)[O-] (stereo unspecified)	none
COc1ccc(OC)c(C(c2nnnn2C2CCCC2)N2CCN(c3ccc(F)cc3)CC2)c1 (stereo unspecified)	KCNK9 block -14.6, KCNQ1 block 6 | KCNK9 inh conf 51.5% | Kir21 sel inactive | HEK293 Tl ctr 44.0%
CC(=O)N1CCN(c2nc(-c3cccs3)nc3ccccc23)CC1	none
CCCN(CCC)C(=O)CC(c1ccccc1)c1cc(Br)ccc1O (stereo unspecified)	KCNK9 block -13.3 | KCNK9 inh conf 36.5% | Kir21 sel inactive | HEK293 Tl ctr 40.5%
O=C(CN1C(=O)S/C(=C\C=C\c2ccccc2)C1=O)Nc1cccc(O)c1	none
CCC1(CC)NC(=O)N(CC(=O)Nc2ccc(C)cc2C)C1=O	none (no result: KCNQ1 pot, KCNK9 block, KCNQ1 block, Kir21 block, hERG rescue)
O=C(COc1cc(O)c2c(=O)cc(-c3ccccc3)oc2c1)c1ccccc1	KCNK9 block -8.73 | KCNK9 inh conf 44.0% | Kir21 sel inactive | HEK293 Tl ctr 30.5%
CCN(CC)S(=O)(=O)c1ccc(N2CCOCC2)c(NC(=O)c2cc3ccccc3oc2=O)c1	KCNK9 block -12 | KCNK9 inh conf 55% | Kir21 sel inactive | HEK293 Tl ctr inactive
COc1ccc(CCNCC(C)c2ccccc2)cc1 (stereo unspecified)	none
Cc1nc(NC(=O)c2ccccc2)sc1C1(C)CC(c2ccccc2F)=NO1 (stereo unspecified)	none
COc1cc(/C=N/Nc2nc(Nc3ccccc3)nc(-n3nc(C)cc3C)n2)cc(OC)c1OC	KCNK9 block -9.4, KCNQ1 block 8 | KCNK9 inh conf 46% | Kir21 sel inactive | HEK293 Tl ctr inactive
CC(C)c1ccc(C2c3[nH]c4ccccc4c3C[C@H]3C(=O)N(c4ccccc4C(=O)N4CCC[C@H]4C(=O)O)C(=O)N23)cc1 (stereo partly specified)	none
CCOc1ccc(CCNC(=O)c2nccnc2C(=O)O)cc1OCC	none
CCOC(=O)C1=CNS(=O)(=O)NC1c1cccc(O)c1 (stereo unspecified)	none (no result: KCNQ1 pot, KCNK9 block, KCNQ1 block, Kir21 block, hERG rescue)
COc1ccc(S(=O)(=O)N2CCCC(C(=O)NCc3cccnc3)C2)cc1OC (stereo unspecified)	none
CCn1ncc(/C=N\NC(=O)c2ccc3c(c2)c(C)c(C)n3Cc2ccccc2)c1C	KCNK9 block -17.5 | KCNK9 inh conf 59.5% | Kir21 sel inactive | HEK293 Tl ctr 29.5%
Cc1cc(F)ccc1NC(=O)Cn1c(C)csc1=O	none (no result: KCNQ1 pot, KCNK9 block, KCNQ1 block, Kir21 block, hERG rescue)
COc1ccccc1NC(=O)CN1CCN(CC(=O)Nc2ccc(C)c(F)c2)CC1	none
CC[C@@H](C)[C@H](CNC)NC[C@@H](Cc1cccc2ccccc12)NCCc1cccc(C(F)(F)F)c1	KCNK9 block -9, KCNQ1 block 9, Kir21 block -6.5 | KCNK9 inh conf 38% | Kir21 sel 52% | HEK293 Tl ctr 34%
CSc1nc(C(=O)N2CCCC(Nc3ccc(C)c(C)c3)C2)cs1 (stereo unspecified)	none | KCNK9 inh conf inactive | Kir21 sel inactive | HEK293 Tl ctr inactive
COCc1ccc(C(=O)Nc2cccc(S(=O)(=O)N(C)c3ccccc3)c2)cc1	none (no result: KCNQ1 pot, KCNK9 block, KCNQ1 block, Kir21 block, hERG rescue)
CN(C)S(=O)(=O)c1cccc(NC(=O)C(c2ccccc2)c2ccccc2)c1	none
COc1ccccc1NC(=O)Nc1sccc1-c1nc2ccccc2s1	KCNK9 block -13 | KCNK9 inh conf 70% | Kir21 sel inactive | HEK293 Tl ctr 40%
Cc1cccc(-n2c(=O)c3c(n4cnnc24)-c2ccccc2CC32CCCCC2)c1	none
COc1cc(S(=O)(=O)N2CCC(c3nc4ccccc4s3)CC2)ccc1S(=O)(=O)NC1CCCC1	none
O=C1CCCC(=O)C1=C1SCCS1	none
CCCOc1c(Br)cc(C2C3=C(CCCC3=O)N(CC)C3=C2C(=O)CCC3)cc1OC	KCNK9 block -8.45 | KCNK9 inh conf inactive | Kir21 sel inactive | HEK293 Tl ctr 31.0%
